Experimental data published in ChEMBL document CHEMBL1147539, “Synthesis and biological evaluation of novel, selective, nonsteroidal glucocorticoid receptor antagonists” (Bioorg Med Chem Lett, 2004).

What was measured:
Glucocorticoid receptor [1] = target: T1, Glucocorticoid receptor (Homo sapiens, UniProt P04150); experiment: Effect on human Glucocorticoid receptor (GR) in a whole cell assay to measure functional cellular GR-antagonism (GRAF)
T1 sequence (P04150 whole entry): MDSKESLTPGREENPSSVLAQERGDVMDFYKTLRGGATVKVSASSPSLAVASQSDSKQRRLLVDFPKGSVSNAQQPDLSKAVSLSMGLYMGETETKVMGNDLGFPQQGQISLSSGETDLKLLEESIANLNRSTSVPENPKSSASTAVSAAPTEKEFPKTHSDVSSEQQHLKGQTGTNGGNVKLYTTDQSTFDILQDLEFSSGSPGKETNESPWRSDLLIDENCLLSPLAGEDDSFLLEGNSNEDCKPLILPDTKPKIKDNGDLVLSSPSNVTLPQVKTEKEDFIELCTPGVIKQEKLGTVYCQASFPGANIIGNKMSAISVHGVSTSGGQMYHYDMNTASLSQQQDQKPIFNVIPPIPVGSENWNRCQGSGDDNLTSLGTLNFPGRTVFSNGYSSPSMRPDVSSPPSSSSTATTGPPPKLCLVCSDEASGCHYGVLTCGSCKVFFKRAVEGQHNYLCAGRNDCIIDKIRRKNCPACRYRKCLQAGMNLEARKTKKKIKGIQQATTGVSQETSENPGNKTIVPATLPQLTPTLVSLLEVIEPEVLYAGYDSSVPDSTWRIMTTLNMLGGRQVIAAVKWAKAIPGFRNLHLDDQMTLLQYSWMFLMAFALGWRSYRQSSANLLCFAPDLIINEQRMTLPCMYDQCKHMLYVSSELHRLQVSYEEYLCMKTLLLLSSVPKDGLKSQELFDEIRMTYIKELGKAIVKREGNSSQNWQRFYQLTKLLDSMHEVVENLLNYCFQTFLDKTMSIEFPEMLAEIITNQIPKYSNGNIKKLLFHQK

Glucocorticoid receptor [2] = target: T1, Glucocorticoid receptor; experiment: Displacement of [3H]dexamethasone from human Glucocorticoid receptor (GR)
Glucocorticoid receptor [3] = target: T1, Glucocorticoid receptor; experiment: Displacement of [3H]dexamethasone from human Glucocorticoid receptor (GR); Value ranges from 3-4 nM
Summary of the method: (§1)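 Binding to human GR; IC50 reported as the geometric mean of two experiments (three for some values), each run in duplicate, with the range of the experiments given.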

Glucocorticoid receptor [4] = target: T1, Glucocorticoid receptor; experiment: Displacement of [3H]dexamethasone from human Glucocorticoid receptor (GR); Value ranges from 5-6 nM; summary of the method: as §1
Glucocorticoid receptor [5] = target: T1, Glucocorticoid receptor; experiment: Displacement of [3H]dexamethasone from human Glucocorticoid receptor (GR); Value ranges from 1428-1433 nM; summary of the method: as §1
Glucocorticoid receptor [6] = target: T1, Glucocorticoid receptor
Glucocorticoid receptor [7] = target: T1, Glucocorticoid receptor; remark: listed apart in the source
Progesterone receptor = target: T2, Progesterone receptor (Homo sapiens, UniProt P06401); experiment: Displacement of [3H]progesterone from human Progesterone receptor
T2 sequence (P06401 whole entry): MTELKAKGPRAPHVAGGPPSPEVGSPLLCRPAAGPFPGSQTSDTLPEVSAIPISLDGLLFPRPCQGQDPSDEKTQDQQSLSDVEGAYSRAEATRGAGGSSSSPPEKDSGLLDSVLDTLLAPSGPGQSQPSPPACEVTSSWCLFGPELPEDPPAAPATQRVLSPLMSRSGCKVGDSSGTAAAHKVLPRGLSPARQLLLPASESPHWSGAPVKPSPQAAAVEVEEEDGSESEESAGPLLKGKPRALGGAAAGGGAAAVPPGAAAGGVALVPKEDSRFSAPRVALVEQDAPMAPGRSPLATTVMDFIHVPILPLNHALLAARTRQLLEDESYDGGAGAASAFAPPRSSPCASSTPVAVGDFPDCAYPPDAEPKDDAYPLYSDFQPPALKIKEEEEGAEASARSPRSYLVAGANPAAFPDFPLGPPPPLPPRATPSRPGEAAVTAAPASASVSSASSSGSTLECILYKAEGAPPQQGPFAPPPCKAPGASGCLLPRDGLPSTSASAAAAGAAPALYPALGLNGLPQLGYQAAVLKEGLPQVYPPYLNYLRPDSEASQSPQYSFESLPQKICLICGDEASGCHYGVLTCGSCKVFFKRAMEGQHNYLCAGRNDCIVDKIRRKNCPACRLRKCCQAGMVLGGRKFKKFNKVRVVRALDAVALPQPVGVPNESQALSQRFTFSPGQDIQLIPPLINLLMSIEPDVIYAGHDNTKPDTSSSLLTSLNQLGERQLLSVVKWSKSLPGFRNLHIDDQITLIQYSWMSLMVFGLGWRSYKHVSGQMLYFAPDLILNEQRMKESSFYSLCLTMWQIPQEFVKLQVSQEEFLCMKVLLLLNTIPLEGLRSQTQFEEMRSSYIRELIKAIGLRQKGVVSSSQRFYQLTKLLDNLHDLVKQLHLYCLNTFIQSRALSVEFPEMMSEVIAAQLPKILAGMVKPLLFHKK
Summary of the method: (§2)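 Human steroid receptor (PR, MR, AR, ERα) binding measured by radioligand displacement, with IC50s determined in duplicate. Values without a range come from a single experiment, and values with a range are geometric means of repeat experiments.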

Androgen receptor = target: T3, Androgen receptor (Homo sapiens, UniProt P10275); experiment: Displacement of [3H]mibolerone from human Androgen receptor
T3 sequence (P10275 whole entry): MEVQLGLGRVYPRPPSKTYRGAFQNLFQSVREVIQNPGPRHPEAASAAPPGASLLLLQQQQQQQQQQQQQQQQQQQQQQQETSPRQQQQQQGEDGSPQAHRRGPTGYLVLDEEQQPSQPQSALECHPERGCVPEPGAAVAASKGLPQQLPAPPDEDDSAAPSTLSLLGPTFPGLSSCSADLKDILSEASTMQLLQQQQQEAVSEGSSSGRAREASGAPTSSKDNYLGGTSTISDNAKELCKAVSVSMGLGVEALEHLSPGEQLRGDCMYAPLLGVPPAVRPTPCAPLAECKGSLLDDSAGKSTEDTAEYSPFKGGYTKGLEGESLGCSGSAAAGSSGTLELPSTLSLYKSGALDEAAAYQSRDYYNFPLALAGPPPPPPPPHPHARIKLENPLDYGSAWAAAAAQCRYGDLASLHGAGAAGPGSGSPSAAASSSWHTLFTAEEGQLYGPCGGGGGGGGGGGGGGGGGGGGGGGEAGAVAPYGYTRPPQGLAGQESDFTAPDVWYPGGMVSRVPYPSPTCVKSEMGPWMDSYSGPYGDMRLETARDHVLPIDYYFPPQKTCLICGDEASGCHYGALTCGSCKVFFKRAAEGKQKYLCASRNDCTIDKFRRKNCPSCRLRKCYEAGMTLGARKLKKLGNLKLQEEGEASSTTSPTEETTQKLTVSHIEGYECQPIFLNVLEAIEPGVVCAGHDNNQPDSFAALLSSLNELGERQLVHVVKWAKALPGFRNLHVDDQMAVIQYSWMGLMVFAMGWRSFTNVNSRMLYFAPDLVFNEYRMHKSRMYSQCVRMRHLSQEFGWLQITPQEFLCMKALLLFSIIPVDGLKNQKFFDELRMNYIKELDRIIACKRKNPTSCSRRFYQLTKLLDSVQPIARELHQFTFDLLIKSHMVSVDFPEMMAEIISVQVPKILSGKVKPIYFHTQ

[8] = target: T4, Mineralocorticoid receptor (Homo sapiens, UniProt P08235); experiment: Displacement of [3H]aldosterone from human Mineralocorticoid receptor; summary of the method: as §2
T4 sequence (P08235 whole entry): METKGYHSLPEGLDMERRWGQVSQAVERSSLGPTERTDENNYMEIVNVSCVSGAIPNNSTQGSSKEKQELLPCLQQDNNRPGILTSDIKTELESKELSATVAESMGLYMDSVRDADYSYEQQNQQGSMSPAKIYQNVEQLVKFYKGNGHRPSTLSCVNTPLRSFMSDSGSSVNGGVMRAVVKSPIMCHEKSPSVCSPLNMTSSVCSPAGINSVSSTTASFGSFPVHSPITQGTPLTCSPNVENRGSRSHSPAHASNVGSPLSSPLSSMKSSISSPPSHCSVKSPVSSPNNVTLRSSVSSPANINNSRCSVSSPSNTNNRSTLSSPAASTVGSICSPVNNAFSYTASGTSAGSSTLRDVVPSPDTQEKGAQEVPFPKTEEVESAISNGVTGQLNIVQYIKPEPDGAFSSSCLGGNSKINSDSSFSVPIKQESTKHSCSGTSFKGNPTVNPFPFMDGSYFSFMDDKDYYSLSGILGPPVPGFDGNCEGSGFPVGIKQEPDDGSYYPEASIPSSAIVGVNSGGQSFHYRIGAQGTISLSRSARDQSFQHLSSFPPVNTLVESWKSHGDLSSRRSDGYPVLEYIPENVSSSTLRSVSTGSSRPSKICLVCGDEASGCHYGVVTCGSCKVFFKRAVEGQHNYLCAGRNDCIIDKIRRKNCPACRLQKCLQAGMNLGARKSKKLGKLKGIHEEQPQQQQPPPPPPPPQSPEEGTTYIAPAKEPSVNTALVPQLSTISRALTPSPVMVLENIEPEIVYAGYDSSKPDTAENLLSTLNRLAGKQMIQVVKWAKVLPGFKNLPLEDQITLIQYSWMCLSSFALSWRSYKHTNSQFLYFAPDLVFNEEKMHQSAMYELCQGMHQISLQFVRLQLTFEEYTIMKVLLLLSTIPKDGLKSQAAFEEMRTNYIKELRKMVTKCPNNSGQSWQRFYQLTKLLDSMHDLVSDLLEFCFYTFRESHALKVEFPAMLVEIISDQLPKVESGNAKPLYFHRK

Glucocorticoid receptor [9] = target: T1, Glucocorticoid receptor; experiment: Displacement of [3H]dexamethasone from human Glucocorticoid receptor (GR); […]
Estrogen receptor = target: T5, Estrogen receptor (Homo sapiens, UniProt P03372); experiment: Displacement of [3H]estradiol from human estrogen receptor alpha; summary of the method: as §2
T5 sequence (P03372 whole entry): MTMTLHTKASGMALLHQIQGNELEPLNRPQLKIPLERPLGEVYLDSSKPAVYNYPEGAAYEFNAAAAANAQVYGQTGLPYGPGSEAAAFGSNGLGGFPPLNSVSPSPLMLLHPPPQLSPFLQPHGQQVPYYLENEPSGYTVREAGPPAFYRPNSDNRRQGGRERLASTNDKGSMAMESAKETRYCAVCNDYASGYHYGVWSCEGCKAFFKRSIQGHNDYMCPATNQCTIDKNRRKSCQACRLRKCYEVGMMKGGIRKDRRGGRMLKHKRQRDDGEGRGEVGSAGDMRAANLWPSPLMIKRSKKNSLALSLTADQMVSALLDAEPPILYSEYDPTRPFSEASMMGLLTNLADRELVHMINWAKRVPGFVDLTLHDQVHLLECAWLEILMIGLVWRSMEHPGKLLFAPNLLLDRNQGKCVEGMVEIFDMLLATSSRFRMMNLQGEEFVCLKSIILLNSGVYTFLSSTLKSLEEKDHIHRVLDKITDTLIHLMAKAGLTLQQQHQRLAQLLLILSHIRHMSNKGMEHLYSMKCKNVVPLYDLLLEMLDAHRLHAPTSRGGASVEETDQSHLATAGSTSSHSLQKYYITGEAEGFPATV

| Compound | IC50 (Glucocorticoid receptor [1]) | IC50 (Glucocorticoid receptor [2]) | IC50 (Androgen receptor) | IC50 [8] | also measured |
| --- | --- | --- | --- | --- | --- |
| CNc1cccc(C2Oc3cccc(OC)c3-c3ccc(NS(C)(=O)=O)cc32)c1 (configuration not stated) | 180 nM | 23 nM | – | – | – |
| COc1cccc2c1-c1ccc(NS(C)(=O)=O)cc1C(c1ccc(Cl)c(Cl)c1)O2 (configuration not stated) | 378 nM | – | – | – | IC50 (Glucocorticoid receptor [3]): 3 nM |
| COc1cccc(C2Oc3cccc(OC)c3-c3ccc(NS(C)(=O)=O)cc32)c1 (configuration not stated) | 122 nM | – | – | – | IC50 (Glucocorticoid receptor [4]): 6 nM |
| COc1cccc2c1-c1ccc(NS(C)(=O)=O)cc1C(c1ccccn1)O2 (configuration not stated) | – | – | – | – | IC50 (Glucocorticoid receptor [5]): 1430 nM |
| COc1cccc2c1-c1ccc(NS(=O)(=O)c3ccccc3)cc1C(c1ccccc1)O2 (configuration not stated) | 137 nM | – | – | – | IC50 (Glucocorticoid receptor [6]): 146 nM |
| COc1cccc2c1-c1ccc(NS(=O)(=O)c3cccs3)cc1C(c1ccccc1)O2 (configuration not stated) | 93 nM | – | – | – | IC50 (Glucocorticoid receptor [7]): 18 nM |
| COc1cccc2c1-c1ccc(NS(C)(=O)=O)cc1C(c1cccc(C)c1)O2 (configuration not stated) | 21 nM | 1 nM | > 10000 nM | 333 nM | IC50 (Progesterone receptor): 236 nM |
| COc1cccc2c1-c1ccc(NS(C)(=O)=O)cc1C(c1cc(C)cc(C)c1)O2 (configuration not stated) | 78 nM | 2 nM | > 10000 nM | 1220 nM | – |
| COc1cccc2c1-c1ccc(NS(C)(=O)=O)cc1C(C1CCCCC1)O2 (configuration not stated) | 630 nM | – | – | – | IC50 (Glucocorticoid receptor [9]): 47 nM |
| COc1cccc2c1-c1ccc(NS(C)(=O)=O)cc1C(c1ccccc1)O2 (configuration not stated) | 87 nM | – | 6530 nM | 22900 nM | IC50 (Glucocorticoid receptor [9]): 19 nM; IC50 (Estrogen receptor): > 10000 nM |
